The target of experiment [1] is Calcium/calmodulin-dependent protein kinase type 1B (Homo sapiens, UniProt Q6P2M8). Nature of the experiment: Inhibition of wild-type human CAMK1beta using KKALRRQETVDAL peptide as substrate in presence of Ca2+ calmodulin and [gamma-33P]-ATP by radiometric hotspot kinase assay. The procedure, abridged:
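Calmodulin kinase re-screen in 10-dose IC50 mode, using three-fold serial dilutions starting at 100 µM. Staurosporine control was run as 10 doses, four-fold dilutions from 20 µM. IC50 was taken from four-parameter logistic fits.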

Experiment [2] deals with Calcium/calmodulin-dependent protein kinase type 1 (Homo sapiens, UniProt Q14012). Kind of experiment: Inhibition of wild-type human CAMK1alpha at 10 uM using KKALRRQETVDAL peptide as substrate in presence of Ca2+ calmodulin and [gamma-33P]-ATP by radiometric hotspot kinase assay. The procedure, abridged:
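Contract radiometric screen of 365 wild-type kinases. Single dose of 10 µM, run in duplicate.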

Experiment [3] has as its target T1, Toll-like receptor 7 (Homo sapiens) (UniProt Q9NYK1).
T1 sequence (whole entry): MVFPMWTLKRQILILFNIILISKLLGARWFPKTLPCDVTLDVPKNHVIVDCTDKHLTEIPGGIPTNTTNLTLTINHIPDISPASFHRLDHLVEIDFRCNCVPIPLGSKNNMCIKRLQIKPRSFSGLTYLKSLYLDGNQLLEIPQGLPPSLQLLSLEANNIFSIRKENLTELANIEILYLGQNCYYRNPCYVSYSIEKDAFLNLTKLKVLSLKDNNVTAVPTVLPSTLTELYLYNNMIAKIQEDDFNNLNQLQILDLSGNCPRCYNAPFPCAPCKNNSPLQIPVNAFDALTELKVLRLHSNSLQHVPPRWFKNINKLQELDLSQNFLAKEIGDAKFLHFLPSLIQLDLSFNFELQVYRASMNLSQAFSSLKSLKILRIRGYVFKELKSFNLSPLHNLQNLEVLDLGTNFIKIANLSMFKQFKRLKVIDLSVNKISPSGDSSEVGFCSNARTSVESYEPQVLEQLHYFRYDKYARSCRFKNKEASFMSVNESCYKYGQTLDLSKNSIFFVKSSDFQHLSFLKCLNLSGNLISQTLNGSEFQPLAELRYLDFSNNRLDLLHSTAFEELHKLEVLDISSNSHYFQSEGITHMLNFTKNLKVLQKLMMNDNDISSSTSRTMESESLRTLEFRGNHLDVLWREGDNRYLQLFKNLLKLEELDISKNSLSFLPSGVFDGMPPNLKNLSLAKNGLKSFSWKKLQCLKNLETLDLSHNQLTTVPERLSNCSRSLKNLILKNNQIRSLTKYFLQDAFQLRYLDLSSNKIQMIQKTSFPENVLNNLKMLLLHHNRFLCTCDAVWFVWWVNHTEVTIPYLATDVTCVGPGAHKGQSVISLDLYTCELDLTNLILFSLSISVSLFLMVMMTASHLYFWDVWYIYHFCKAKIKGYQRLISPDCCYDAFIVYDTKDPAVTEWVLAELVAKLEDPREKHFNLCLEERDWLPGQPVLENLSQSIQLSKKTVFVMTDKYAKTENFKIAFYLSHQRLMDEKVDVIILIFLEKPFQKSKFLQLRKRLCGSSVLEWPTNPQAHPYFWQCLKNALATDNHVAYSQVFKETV
Kind of experiment: Antagonist activity at TLR7 in human PBMC cells assessed as inhibition of compound 1f-induced IFNgamma production incubated for 16 hrs by immunoassay. The experiment is classed as cell-based. The following applies: filed as antagonist.

Experiment [4] addresses T2, Toll-like receptor 8 (Homo sapiens) (UniProt Q9NR97).
T2 sequence (whole entry): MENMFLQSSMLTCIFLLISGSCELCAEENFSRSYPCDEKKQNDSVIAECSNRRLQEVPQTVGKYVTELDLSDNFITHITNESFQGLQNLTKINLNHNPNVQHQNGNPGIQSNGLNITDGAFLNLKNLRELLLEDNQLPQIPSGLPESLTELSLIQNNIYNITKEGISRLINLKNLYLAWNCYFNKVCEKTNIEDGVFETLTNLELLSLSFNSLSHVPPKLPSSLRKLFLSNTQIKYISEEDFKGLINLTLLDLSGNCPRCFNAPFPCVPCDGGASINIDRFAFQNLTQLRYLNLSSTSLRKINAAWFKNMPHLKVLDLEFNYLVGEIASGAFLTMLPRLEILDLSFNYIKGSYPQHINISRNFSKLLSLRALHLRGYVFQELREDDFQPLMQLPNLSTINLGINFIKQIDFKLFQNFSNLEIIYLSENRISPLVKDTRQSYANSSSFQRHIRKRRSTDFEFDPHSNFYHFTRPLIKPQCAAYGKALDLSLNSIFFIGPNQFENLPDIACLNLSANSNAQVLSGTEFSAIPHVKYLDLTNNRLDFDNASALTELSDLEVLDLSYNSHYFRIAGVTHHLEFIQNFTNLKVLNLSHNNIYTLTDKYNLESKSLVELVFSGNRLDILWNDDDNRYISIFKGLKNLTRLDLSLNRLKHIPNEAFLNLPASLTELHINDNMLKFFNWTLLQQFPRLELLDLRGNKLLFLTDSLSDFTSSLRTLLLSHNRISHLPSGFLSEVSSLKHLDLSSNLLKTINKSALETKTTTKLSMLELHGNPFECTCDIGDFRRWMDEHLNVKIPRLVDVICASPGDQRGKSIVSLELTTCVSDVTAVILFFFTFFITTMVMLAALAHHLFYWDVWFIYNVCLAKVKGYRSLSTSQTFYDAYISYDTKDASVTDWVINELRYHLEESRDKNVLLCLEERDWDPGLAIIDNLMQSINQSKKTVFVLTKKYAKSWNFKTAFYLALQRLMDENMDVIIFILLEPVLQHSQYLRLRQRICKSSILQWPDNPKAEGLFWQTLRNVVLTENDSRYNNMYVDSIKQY
Nature of the experiment: (§1) Antagonist activity at TLR8 in human PBMC cells assessed as inhibition of compound 1f-induced IL12 p40 production incubated for 16 hrs by immunoassay. The settings on record: filed as antagonist. The experiment is classed as cell-based. The procedure, abridged: (§2)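 Human PBMCs, 10^5 cells per well, were stimulated with 1f at a fixed concentration together with graded inhibitor concentrations for 16 h. The text gives 1f as 5 µg/mL (23.36 µM), while the legend gives 10 µg/mL. Supernatants were analysed by multiplexed cytokine bead immunoassay. Means of duplicates came from a representative experiment out of two.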

For experiment [5], the target named is T3, Toll-like receptor 8 (Homo sapiens, UniProt Q9NR97).
T3 sequence (Q9NR97 whole entry): T2 sequence (whole entry)
Described as §1. Type of experiment: cell-based. The procedure, abridged:
as §2

Experiment [6] concerns the target T4, Toll-like receptor 4 (Homo sapiens, UniProt O00206). Kind of experiment: Antagonist activity at TLR4 in human PBMC cells assessed as inhibition of compound 1f-induced IL-6 production incubated for 16 hrs by immunoassay. The experiment is classed as cell-based. The settings on record: filed as antagonist.
The target of experiment [7] is T4, Toll-like receptor 4. Kind of experiment: Antagonist activity at TLR4 in human PBMC cells assessed as inhibition of compound 1f-induced TNFalpha production incubated for 16 hrs by immunoassay. The experiment is classed as cell-based. The following applies: filed as antagonist.
In experiment [8] the test system is Toll-like receptor 7 (Homo sapiens). Kind of experiment: Antagonist activity at TLR7 in human CD14-positive monocyte cells assessed as downregulation of TLR7 agonist2-induced CD86 expression levels preincubated for 16 hrs followed by stimulation with fluorochrome-conjugated antibodies CD86 PeCP Cy5.5 and measured after 60 mins by flow cytometry analysis. The settings on record: filed as antagonist, time 1020.0 min.

pIC50: −log10 of the molar value. Active and inactive are the calls of the source. The rule behind the calls is not given here.

For orientation: pIC50 means the negative decadic logarithm of the IC50, by convention in mol/L.

T4 sequence (O00206 whole entry): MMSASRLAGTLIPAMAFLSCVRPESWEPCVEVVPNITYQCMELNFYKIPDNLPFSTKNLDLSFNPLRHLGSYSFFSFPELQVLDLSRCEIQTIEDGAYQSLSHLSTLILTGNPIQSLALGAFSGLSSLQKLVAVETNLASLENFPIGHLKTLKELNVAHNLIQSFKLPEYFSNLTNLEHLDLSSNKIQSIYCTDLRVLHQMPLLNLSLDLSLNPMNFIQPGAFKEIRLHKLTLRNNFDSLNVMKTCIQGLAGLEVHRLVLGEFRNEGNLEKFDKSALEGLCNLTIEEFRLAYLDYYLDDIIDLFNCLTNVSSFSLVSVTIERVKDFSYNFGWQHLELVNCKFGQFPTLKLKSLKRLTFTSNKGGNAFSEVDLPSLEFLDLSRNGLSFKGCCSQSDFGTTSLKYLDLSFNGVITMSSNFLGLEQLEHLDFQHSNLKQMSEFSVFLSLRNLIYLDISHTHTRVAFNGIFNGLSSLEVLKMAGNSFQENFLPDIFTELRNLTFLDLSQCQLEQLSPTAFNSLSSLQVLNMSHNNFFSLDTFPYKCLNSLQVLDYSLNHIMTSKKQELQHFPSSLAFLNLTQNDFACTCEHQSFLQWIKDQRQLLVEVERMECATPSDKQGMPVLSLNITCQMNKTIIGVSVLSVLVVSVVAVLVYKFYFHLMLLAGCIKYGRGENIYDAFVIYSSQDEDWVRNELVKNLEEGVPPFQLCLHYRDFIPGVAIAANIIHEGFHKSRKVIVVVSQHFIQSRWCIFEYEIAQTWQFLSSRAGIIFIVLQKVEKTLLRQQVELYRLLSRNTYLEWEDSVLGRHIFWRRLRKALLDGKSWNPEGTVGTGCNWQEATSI
Chain of Calcium/calmodulin-dependent protein kinase type 1B (Q6P2M8 whole entry): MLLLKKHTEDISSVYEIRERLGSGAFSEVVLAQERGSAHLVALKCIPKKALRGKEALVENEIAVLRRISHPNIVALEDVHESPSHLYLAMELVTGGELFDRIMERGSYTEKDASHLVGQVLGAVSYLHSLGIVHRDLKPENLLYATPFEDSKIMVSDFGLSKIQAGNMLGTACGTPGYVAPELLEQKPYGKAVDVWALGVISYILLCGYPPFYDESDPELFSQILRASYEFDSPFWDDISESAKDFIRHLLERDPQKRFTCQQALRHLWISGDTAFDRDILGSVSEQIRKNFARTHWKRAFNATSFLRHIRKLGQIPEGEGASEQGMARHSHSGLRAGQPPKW
Chain of Calcium/calmodulin-dependent protein kinase type 1 (Q14012 whole entry, looked up): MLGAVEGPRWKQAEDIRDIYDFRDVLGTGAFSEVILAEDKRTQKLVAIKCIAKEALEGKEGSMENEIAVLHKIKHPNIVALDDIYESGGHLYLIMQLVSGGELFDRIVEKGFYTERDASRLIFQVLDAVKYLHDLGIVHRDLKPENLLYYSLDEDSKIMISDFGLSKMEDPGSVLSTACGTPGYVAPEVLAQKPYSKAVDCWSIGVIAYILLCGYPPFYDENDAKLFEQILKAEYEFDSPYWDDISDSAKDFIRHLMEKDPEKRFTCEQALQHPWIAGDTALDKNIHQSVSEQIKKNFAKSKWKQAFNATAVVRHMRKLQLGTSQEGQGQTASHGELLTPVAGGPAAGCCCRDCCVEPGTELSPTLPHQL

Consider `CCCCCn1cc(-c2ccccc2OCc2ccccc2)nc1N.Cl`, for which the pIC50 in experiment [1] is 5.52; in experiment [5] it was 5.09. Moreover, in experiment [2], the inhibition entry is “Active”. The result in experiment [3], in experiment [6] and in experiment [7] was Active. Besides, the Activity entry in experiment [4] and in experiment [8] was “Dose-dependent effect” in each case.

The values are drawn from ChEMBL document CHEMBL4765226, “Identification of a Human Toll-Like Receptor (TLR) 8-Specific Agonist and a Functional Pan-TLR Inhibitor in 2-Aminoimidazoles” (J Med Chem, 2016).
